{"source": "ChEMBL document CHEMBL1799966", "about": "“Synthesis and anticancer activity of oxindole derived imidazo[1,5-a]pyrazines” (Eur J Med Chem, 2011)", "key": {"[1]": {"system": "A549", "experiment": "Induction of apoptosis in human A549 cells assessed as intraneucleosomal DNA fragmentation at 6.5 uM after 24 to 48 hrs by agarose gel electrophoresis technique", "format": "functional, cell-based", "procedure,_shortened": "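After 24 h and 48 h at 6.5 µM, A549 cells were pelleted, washed in PBS and lysed. The supernatant was treated with SDS and RNase A for 2 h at 56 °C, then proteinase K. DNA was precipitated with ammonium acetate and ice-cold ethanol at −80 °C for 1 h, washed in 80% ethanol, dissolved in TE, and run on 2% agarose gel.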"}, "[2]": {"system": "A549", "experiment": "Induction of apoptosis in human A549 cells assessed as apoptotic bodies formation at 6.5 uM after 24 to 48 hrs by Hoechst 33342 staining", "format": "functional, cell-based", "procedure,_shortened": "(§1)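 A549 cells were grown 24 h on coverslips at 10,000 cells, then exposed to 6.5 µM for 24 h and 48 h, with 0.001% DMSO vehicle controls. Hoechst 33342 (0.5 µg/mL) with 4% paraformaldehyde was applied for 30 min at 37 °C. Random fields were examined by fluorescence microscopy, scoring relative fluorescence and nuclear fragmentation.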"}, "[3]": {"system": "A549", "experiment": "Induction of apoptosis in human A549 cells assessed as nuclear fragmentation at 6.5 uM after 24 to 48 hrs by Hoechst 33342 staining", "format": "functional, cell-based", "procedure,_shortened": "as §1"}, "[4]": {"system": "A549", "experiment": "Growth inhibition of human A549 cells", "format": "functional, cell-based", "procedure,_shortened": "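MTT reduction assay. Cells were seeded at 1 × 10^4 per well in DMEM with 10% FBS and pre-incubated 24 h at 37 °C under CO2. Compounds were diluted in medium and incubated 24 h. Medium was then removed, MTT (5 mg/mL stock) added for 4 h, formazan dissolved in DMSO, and absorbance read at 540 nm.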"}, "[5]": {"system": "A549", "experiment": "Induction of cell cycle arrest in human A549 cells assessed as accumulation at sub G1 phase at 6.5 uM after 48 hrs by propidium iodide staining-based FACS analysis (reference value: 1.02 %)", "format": "functional", "procedure,_shortened": "(§2)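 A549 cells (1 × 10^6) in six-well plates received 6.5 µM (final) for 24 h or 48 h. Floating and adherent cells were fixed in 70% ethanol, washed in PBS, then stained for 20 min with 50 µg/mL propidium iodide in hypotonic citrate/Triton X-100 buffer with DNase-free RNase A. Cells were analysed by FACS.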"}, "[6]": {"system": "A549", "experiment": "Induction of cell cycle arrest in human A549 cells assessed as accumulation at G0/G1 phase at 6.5 uM after 48 hrs by propidium iodide staining-based FACS analysis (reference value: 56.26 %)", "format": "functional", "procedure,_shortened": "as §2"}, "[7]": {"system": "A549", "experiment": "Induction of cell cycle arrest in human A549 cells assessed as accumulation at G2/M phase at 6.5 uM after 48 hrs by propidium iodide staining-based FACS analysis (reference value: 20.92 %)", "format": "functional", "procedure,_shortened": "as §2"}, "[8]": {"system": "HEK293", "experiment": "Cytotoxicity against human HEK293 cells after 48 hrs by MTT assay", "format": "cell-based", "conditions": "hek293, 48 h", "procedure,_shortened": "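HEK-293 cells were seeded at 1 × 10^4 cells/well in DMEM with 10% FBS and held 24 h at 37 °C under CO2. Compound diluted in culture medium was added for 48 h. MTT (5 mg/mL stock) was then added for 4 h, formazan dissolved in DMSO, and absorbance read at 540 nm.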"}, "[9]": {"system": "A549", "experiment": "Induction of apoptosis in human A549 cells assessed as late apoptotic cells at 6.5 uM after 24 hrs using Annexin V-FITC and PI staining by flow cytometry (reference value: 85.7 %)", "format": "functional"}, "[10]": {"system": "A549", "experiment": "Induction of apoptosis in human A549 cells assessed as pre-necrotic cells at 6.5 uM after 24 hrs using Annexin V-FITC and PI staining by flow cytometry (reference value: 0.5 %)", "format": "functional"}, "[11]": {"system": "A549", "experiment": "Induction of apoptosis in human A549 cells assessed as viable cells at 6.5 uM after 48 hrs using Annexin V-FITC and PI staining by flow cytometry (reference value: 11.1 %)", "format": "functional", "conditions": "A549, 48 h, read-out: Activity"}, "[12]": {"system": "A549", "experiment": "Induction of apoptosis in human A549 cells assessed as late apoptotic cells at 6.5 uM after 48 hrs using Annexin V-FITC and PI staining by flow cytometry (reference value: 85.7 %)", "format": "functional"}, "[13]": {"system": "A549", "experiment": "Induction of apoptosis in human A549 cells assessed as pre-necrotic cells at 6.5 uM after 48 hrs using Annexin V-FITC and PI staining by flow cytometry (reference value: 0.5 %)", "format": "functional"}, "[14]": {"system": "NCI-H226", "experiment": "Cytotoxicity against human NCI-H226 cells", "format": "functional", "procedure,_shortened": "(§3)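 NCI 60-cell panel second-stage testing by NCI standard procedures. Compound was dissolved in DMSO and tested at five 10-fold dilutions: 10^-4, 10^-5, 10^-6, 10^-7 and 10^-8 M.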"}, "[15]": {"system": "NCI-H23", "experiment": "Cytotoxicity against human NCI-H23 cells", "format": "functional", "procedure,_shortened": "as §3"}, "[16]": {"system": "NCI-H522", "experiment": "Cytotoxicity against human NCI-H522 cells", "format": "functional", "procedure,_shortened": "as §3"}, "[17]": {"system": "COLO 205", "experiment": "Cytotoxicity against human COLO205 cells", "format": "functional", "procedure,_shortened": "as §3"}, "[18]": {"system": "HCT-116", "experiment": "Cytotoxicity against human HCT116 cells", "format": "functional", "procedure,_shortened": "as §3"}, "[19]": {"system": "HCT-15", "experiment": "Cytotoxicity against human HCT15 cells", "format": "functional", "procedure,_shortened": "as §3"}, "[20]": {"system": "HT-29", "experiment": "Cytotoxicity against human HT-29 cells", "format": "functional", "procedure,_shortened": "as §3"}, "[21]": {"system": "SF-295", "experiment": "Cytotoxicity against human SF295 cells", "format": "functional", "procedure,_shortened": "as §3"}, "[22]": {"system": "SF-539", "experiment": "Cytotoxicity against human SF539 cells", "format": "functional", "procedure,_shortened": "as §3"}, "[23]": {"system": "SNB-19", "experiment": "Cytotoxicity against human SNB19 cells", "format": "functional", "procedure,_shortened": "(§4)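 NCI 60-cell-line panel protocol. Primary screen used a single 10^-5 M concentration with 48 h incubation, and percent growth was read against untreated cells by sulforhodamine B protein staining. The five-dose follow-up used a DMSO solution at five 10-fold dilutions from 10^-4 to 10^-8 M.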"}, "[24]": {"system": "U-251", "experiment": "Cytotoxicity against human U251 cells", "format": "functional", "procedure,_shortened": "as §4"}, "[25]": {"system": "PC-3", "experiment": "Cytotoxicity against human PC3 cells", "format": "functional", "procedure,_shortened": "as §3"}, "[26]": {"system": "DU-145", "experiment": "Cytotoxicity against human DU145 cells", "format": "functional", "procedure,_shortened": "as §3"}, "[27]": {"system": "SK-MEL-28", "experiment": "Cytotoxicity against human SK-MEL-28 cells", "format": "functional", "procedure,_shortened": "as §4"}, "[28]": {"system": "SK-MEL-5", "experiment": "Cytotoxicity against human SK-MEL-5 cells", "format": "functional", "procedure,_shortened": "as §4"}, "[29]": {"system": "MDA-MB-435", "experiment": "Cytotoxicity against human MDA-MB-435 cells", "format": "functional", "procedure,_shortened": "as §3"}, "[30]": {"system": "OVCAR-3", "experiment": "Cytotoxicity against human OVCAR3 cells", "format": "functional", "procedure,_shortened": "as §3"}, "[31]": {"system": "OVCAR-4", "experiment": "Cytotoxicity against human OVCAR4 cells", "format": "functional", "procedure,_shortened": "as §3"}, "[32]": {"system": "OVCAR-5", "experiment": "Cytotoxicity against human OVCAR5 cells", "format": "functional", "procedure,_shortened": "as §3"}, "[33]": {"system": "RXF 393", "experiment": "Cytotoxicity against human RXF393 cells", "format": "functional", "procedure,_shortened": "as §3"}, "[34]": {"system": "UO-31", "experiment": "Cytotoxicity against human UO31 cells", "format": "functional", "procedure,_shortened": "as §4"}, "[35]": {"system": "MCF7", "experiment": "Cytotoxicity against human MCF7 cells", "format": "functional", "procedure,_shortened": "as §3"}, "[36]": {"system": "BT-549", "experiment": "Cytotoxicity against human BT549 cells", "format": "functional", "procedure,_shortened": "as §3"}, "[37]": {"system": "T47D", "experiment": "Cytotoxicity against human T47D cells", "format": "functional", "procedure,_shortened": "as §4"}, "[38]": {"system": "MDA-MB-468", "experiment": "Cytotoxicity against human MDA-MB-468 cells", "format": "functional", "procedure,_shortened": "as §3"}, "[39]": {"system": "SNB-75", "experiment": "Anticancer activity against human SNB75 cells assessed as mean cell growth at 10^-5 M after 48 hrs by SRB assay", "format": "functional", "procedure,_shortened": "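NCI-60 primary screen run to the US NCI protocol. Compound added at a single concentration of 10^-5 M and cultures incubated 48 h. The end point was sulforhodamine B (SRB) protein staining, reported as percent growth of treated cells relative to untreated control cells.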"}}, "note": "Active and inactive are the calls of the source. The rule behind the calls is not given here."}
{"smiles": "O=C1Nc2ccccc2/C1=C\\c1nc(-c2ccccc2F)n2ccccc12", "values": [{"measurement": "Activity", "setting": "[1]", "value": "Active"}, {"measurement": "Activity", "setting": "[2]", "value": "Active"}, {"measurement": "Activity", "setting": "[3]", "value": "Active"}, {"measurement": "IC50", "setting": "[4]", "value": 6.5, "unit": "µM"}, {"measurement": "Activity", "setting": "[5]", "value": 6.56, "unit": "%"}, {"measurement": "Activity", "setting": "[6]", "value": 75.85, "unit": "%"}, {"measurement": "Activity", "setting": "[7]", "value": 10.12, "unit": "%"}, {"measurement": "Activity", "setting": "[8]", "value": "Non-toxic"}, {"measurement": "Activity", "setting": "[9]", "value": 7.2, "unit": "%"}, {"measurement": "Activity", "setting": "[10]", "value": 0.1, "unit": "%"}, {"measurement": "viability at 6.5 µM", "setting": "[11]", "value": 8.3, "unit": "%"}, {"measurement": "Activity", "setting": "[12]", "value": 3.4, "unit": "%"}, {"measurement": "Activity", "setting": "[13]", "value": 0.9, "unit": "%"}, {"measurement": "GI50", "setting": "[14]", "value": 4.78, "unit": "µM"}, {"measurement": "GI50", "setting": "[15]", "value": 4.55, "unit": "µM"}, {"measurement": "GI50", "setting": "[16]", "value": 2.18, "unit": "µM"}, {"measurement": "GI50", "setting": "[17]", "value": 4.08, "unit": "µM"}, {"measurement": "GI50", "setting": "[18]", "value": 1.97, "unit": "µM"}, {"measurement": "GI50", "setting": "[19]", "value": 13, "unit": "µM"}, {"measurement": "GI50", "setting": "[20]", "value": 3.5, "unit": "µM"}, {"measurement": "GI50", "setting": "[21]", "value": 3.65, "unit": "µM"}, {"measurement": "GI50", "setting": "[22]", "value": 3.1, "unit": "µM"}, {"measurement": "GI50", "setting": "[23]", "value": 4.7, "unit": "µM"}, {"measurement": "GI50", "setting": "[24]", "value": 2.57, "unit": "µM"}, {"measurement": "GI50", "setting": "[25]", "value": 6.81, "unit": "µM"}, {"measurement": "GI50", "setting": "[26]", "value": 3.26, "unit": "µM"}, {"measurement": "GI50", "setting": "[27]", "value": 3.71, "unit": "µM"}, {"measurement": "GI50", "setting": "[28]", "value": 2.8, "unit": "µM"}, {"measurement": "GI50", "setting": "[29]", "value": 3.95, "unit": "µM"}, {"measurement": "GI50", "setting": "[30]", "value": 1.9, "unit": "µM"}, {"measurement": "GI50", "setting": "[31]", "value": 1.81, "unit": "µM"}, {"measurement": "GI50", "setting": "[32]", "value": 1.8, "unit": "µM"}, {"measurement": "GI50", "setting": "[33]", "value": 3.41, "unit": "µM"}, {"measurement": "GI50", "setting": "[34]", "value": 2.12, "unit": "µM"}, {"measurement": "GI50", "setting": "[35]", "value": 2.1, "unit": "µM"}, {"measurement": "GI50", "setting": "[36]", "value": 3.36, "unit": "µM"}, {"measurement": "GI50", "setting": "[37]", "value": 2.36, "unit": "µM"}, {"measurement": "GI50", "setting": "[38]", "value": 1.54, "unit": "µM"}, {"measurement": "Activity", "setting": "[39]", "value": 18.49, "unit": "%"}]}
